Series [1] concerns the target Integrin alpha-4/beta-1 (Homo sapiens, UniProt P05556+P13612). The series can be described thus: Inhibition of integrin alpha4beta1 receptor in human whole blood by flow cytometry. The method, boiled down:
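Human whole blood incubated with 3 mM MnCl2 and streptavidin-FITC, with or without 10 μg/mL biotinylated dimeric hVCAM-mFc. Compound added from tripling dilutions in TBS, 30 min at room temperature with shaking. Red cells lysed, leukocytes pelleted, washed twice in TBS and analysed by flow cytometry for bound VCAM; IC50 derived.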

The target of series [2] is Cytochrome P450 3A4 (Homo sapiens, UniProt P08684). Kind of series: Inhibition of CYP3A4. Type of series: ADME.
Sequence of Cytochrome P450 3A4 (P08684 whole entry): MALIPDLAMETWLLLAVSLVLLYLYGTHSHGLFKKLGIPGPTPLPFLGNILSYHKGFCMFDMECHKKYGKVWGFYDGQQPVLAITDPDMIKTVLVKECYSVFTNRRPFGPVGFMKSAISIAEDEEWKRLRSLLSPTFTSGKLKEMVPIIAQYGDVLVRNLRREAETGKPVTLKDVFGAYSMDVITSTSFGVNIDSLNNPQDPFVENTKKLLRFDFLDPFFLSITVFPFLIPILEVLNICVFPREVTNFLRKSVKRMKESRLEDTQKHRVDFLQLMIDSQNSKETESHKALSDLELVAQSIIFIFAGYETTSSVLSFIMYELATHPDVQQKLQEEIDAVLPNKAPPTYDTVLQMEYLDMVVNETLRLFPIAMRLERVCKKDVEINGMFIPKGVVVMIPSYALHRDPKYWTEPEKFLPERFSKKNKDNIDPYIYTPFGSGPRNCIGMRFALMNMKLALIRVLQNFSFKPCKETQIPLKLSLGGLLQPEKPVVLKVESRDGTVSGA
For series [3], the target named is Cytochrome P450 2C9 (Homo sapiens, UniProt P11712). Kind of series: Inhibition of CYP2C9. Type of series: ADME.
Sequence of Cytochrome P450 2C9 (P11712 whole entry): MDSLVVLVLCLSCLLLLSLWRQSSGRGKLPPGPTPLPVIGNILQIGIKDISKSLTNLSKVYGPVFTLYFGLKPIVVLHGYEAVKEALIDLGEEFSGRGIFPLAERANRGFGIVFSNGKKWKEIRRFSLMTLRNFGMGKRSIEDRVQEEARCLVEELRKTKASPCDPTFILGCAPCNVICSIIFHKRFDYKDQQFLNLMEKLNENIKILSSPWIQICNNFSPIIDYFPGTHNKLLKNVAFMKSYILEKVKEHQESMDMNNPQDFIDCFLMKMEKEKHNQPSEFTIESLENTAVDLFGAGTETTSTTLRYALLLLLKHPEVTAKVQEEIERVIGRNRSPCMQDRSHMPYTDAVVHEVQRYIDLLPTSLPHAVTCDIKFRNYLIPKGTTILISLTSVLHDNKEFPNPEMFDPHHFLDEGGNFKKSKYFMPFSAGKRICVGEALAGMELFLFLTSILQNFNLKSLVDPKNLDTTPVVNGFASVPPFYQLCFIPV
Series [4] can be described thus: Metabolic stability in mouse microsomes assessed as intrinsic clearance at 0.5 uM. The format is ADME, Microsome.
Series [5] in a line: Metabolic stability in rat microsomes assessed as intrinsic clearance at 0.5 uM. The format is ADME, Microsome.
The target in series [6] is Cytochrome P450 2D6 (Homo sapiens, UniProt P10635). The series can be described thus: Inhibition of CYP2D6. Type of series: ADME.
Sequence of Cytochrome P450 2D6 (P10635 whole entry): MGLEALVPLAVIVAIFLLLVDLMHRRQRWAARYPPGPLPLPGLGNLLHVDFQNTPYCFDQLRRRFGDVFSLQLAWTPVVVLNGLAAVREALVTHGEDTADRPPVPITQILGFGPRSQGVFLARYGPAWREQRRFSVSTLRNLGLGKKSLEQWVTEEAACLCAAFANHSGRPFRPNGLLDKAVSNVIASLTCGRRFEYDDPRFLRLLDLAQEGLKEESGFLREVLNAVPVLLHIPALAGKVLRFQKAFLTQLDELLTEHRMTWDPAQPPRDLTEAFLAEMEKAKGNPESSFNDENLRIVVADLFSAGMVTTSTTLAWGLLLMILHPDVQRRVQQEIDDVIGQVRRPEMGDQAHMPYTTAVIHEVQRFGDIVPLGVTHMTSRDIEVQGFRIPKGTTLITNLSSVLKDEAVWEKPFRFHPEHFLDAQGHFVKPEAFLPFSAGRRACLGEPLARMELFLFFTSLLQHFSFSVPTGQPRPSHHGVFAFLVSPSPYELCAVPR
The target in series [7] is T1, Cytochrome P450 1A2 (Homo sapiens, UniProt P05177).
T1 sequence (P05177 whole entry): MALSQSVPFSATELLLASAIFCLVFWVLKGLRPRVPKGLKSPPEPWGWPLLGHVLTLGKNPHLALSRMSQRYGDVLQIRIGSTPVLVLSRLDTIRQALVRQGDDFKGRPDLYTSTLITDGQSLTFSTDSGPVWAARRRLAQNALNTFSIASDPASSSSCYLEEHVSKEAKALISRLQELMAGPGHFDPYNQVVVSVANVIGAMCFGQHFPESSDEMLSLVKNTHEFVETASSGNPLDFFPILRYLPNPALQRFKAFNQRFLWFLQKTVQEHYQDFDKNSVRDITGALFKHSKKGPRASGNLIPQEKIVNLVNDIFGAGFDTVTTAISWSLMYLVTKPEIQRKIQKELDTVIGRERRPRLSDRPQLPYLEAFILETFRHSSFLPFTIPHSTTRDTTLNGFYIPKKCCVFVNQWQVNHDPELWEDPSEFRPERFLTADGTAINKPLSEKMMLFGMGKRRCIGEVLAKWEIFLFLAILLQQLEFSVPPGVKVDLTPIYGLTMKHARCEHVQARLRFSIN
Kind of series: Inhibition of CYP1A2. Type of series: ADME.

Series [8] is described as follows: Metabolic stability in human microsomes assessed as intrinsic clearance at 0.5 uM. Type of series: ADME, Microsome.

Sequence of Integrin alpha-4/beta-1 (P05556 whole entry): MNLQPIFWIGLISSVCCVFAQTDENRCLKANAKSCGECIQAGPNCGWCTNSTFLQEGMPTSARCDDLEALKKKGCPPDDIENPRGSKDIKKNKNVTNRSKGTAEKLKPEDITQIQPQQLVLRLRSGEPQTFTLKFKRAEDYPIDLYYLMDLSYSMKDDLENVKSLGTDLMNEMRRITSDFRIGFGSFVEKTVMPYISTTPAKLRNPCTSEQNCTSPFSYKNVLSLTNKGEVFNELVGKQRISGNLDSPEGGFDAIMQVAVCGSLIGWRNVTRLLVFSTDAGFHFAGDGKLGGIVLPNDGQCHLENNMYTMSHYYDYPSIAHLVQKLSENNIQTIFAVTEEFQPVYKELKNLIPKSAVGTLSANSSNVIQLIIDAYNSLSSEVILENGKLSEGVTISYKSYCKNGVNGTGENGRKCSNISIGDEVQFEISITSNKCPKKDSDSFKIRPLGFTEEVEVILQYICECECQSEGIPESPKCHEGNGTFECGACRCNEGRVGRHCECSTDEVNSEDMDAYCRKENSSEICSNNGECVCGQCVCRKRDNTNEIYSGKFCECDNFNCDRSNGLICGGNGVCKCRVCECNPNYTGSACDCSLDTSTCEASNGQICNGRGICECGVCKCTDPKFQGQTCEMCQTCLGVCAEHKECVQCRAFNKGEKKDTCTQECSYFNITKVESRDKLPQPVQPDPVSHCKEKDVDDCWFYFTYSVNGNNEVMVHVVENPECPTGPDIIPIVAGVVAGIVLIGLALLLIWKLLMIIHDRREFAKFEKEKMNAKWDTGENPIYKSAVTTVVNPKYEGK
Sequence of Integrin alpha-4/beta-1 (P13612 whole entry): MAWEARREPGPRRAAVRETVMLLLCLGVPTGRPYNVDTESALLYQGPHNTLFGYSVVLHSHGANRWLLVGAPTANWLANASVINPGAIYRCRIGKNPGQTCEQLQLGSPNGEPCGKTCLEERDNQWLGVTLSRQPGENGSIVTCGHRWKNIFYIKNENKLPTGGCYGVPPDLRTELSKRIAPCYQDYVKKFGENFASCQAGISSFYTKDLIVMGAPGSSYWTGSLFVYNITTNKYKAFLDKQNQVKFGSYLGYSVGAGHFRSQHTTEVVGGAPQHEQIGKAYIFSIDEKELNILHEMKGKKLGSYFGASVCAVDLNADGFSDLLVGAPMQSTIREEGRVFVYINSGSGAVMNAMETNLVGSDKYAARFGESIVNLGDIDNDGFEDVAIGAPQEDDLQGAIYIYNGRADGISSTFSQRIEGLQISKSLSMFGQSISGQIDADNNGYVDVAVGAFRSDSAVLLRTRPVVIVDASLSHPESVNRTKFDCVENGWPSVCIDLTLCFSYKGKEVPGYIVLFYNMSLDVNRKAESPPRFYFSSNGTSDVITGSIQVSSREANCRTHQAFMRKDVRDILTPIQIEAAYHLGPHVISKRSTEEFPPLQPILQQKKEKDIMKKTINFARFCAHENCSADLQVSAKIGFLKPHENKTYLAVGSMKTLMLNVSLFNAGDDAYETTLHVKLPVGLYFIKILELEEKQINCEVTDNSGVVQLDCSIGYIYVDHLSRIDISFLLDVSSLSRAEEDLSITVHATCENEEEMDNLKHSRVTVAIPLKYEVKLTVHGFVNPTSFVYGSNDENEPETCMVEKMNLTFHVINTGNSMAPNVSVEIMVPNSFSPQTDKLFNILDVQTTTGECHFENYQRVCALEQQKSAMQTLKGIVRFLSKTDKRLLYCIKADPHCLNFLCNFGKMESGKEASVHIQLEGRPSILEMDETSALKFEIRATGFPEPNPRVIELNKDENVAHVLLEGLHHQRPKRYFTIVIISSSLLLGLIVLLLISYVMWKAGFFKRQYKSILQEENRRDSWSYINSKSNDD

In the case of `CC1(C)C(=O)C=C1N[C@@H](Cc1ccc(-n2c(-c3cccnc3)nc3cccnc32)cc1)C(=O)O`, in series [1], the IC50 was determined as 126 nM.

In turn, `O=C(O)[C@H](Cc1ccc(-n2c(C(F)(F)F)nc3cccnc32)cc1)NC1=C(Br)C(=O)C12CCCCC2` returned an IC50 in series [1] of 22 nM. This IC50 lies about 5.7-fold lower than the previous one.

Regarding `O=C(O)[C@H](Cc1ccc(-n2c(C3CCC3)nc3cccnc32)cc1)NC1=C(Br)C(=O)C12CCCCC2`, in series [1], the midpoint of inhibition, the IC50, lay at 18 nM. The IC50 values of the last two compounds are within 1.5-fold of each other.

As to `O=C(O)[C@H](Cc1ccc(-n2c(C3COCCN3)nc3cccnc32)cc1)NC1=C(Br)C(=O)C12CCCCC2` (stereo partly specified), in series [1], the IC50 came to 10 nM.

Take `Cc1nc2cccnc2n1-c1ccc(C[C@H](NC2=C(Br)C(=O)C23CCCCC3)C(=O)O)cc1`: in series [1], it took 570 nM to reach half-maximal inhibition (IC50). This IC50 is about 57-fold higher than that of the compound before.

Consider `CC(C)(C)c1nc2cccnc2n1-c1ccc(C[C@H](NC2=C(Br)C(=O)C23CCCCC3)C(=O)O)cc1`, for which the IC50 in series [1] was found to be 3 nM. Against the preceding compound, the IC50 is about 190-fold lower.

For the compound `O=C(O)[C@H](Cc1ccc(-n2c(C3CC3)nc3cccnc32)cc1)NC1=C(Br)C(=O)C12CCCCC2`, the IC50 in series [1] is 95 nM.

In series [1], `O=C(O)[C@H](Cc1ccc(-n2c(-c3ccc(C(F)(F)F)nc3)nc3cccnc32)cc1)NC1=C(Br)C(=O)C12CCCCC2` yielded an IC50 of 8 nM. This IC50 lies about 12-fold lower than the previous one.

Consider `O=C(O)[C@H](Cc1ccc(-n2c(-c3ccc(N4CCCCC4)nc3)nc3cccnc32)cc1)NC1=C(Br)C(=O)C12CCCCC2`, for which the IC50 in series [1] was determined as 83 nM.

In series [1], `O=C(O)[C@H](Cc1ccc(-n2c(-c3cccnc3)nc3cnccc32)cc1)NC1=CC(=O)C12CCCCC2` had an IC50 of 1620 nM.

Turning to `O=C(O)[C@H](Cc1ccc(-n2c(C3CCCC3)nc3cccnc32)cc1)NC1=C(Br)C(=O)C12CCCCC2`, the IC50 in series [1] amounted to 14 nM. Against the preceding compound, the IC50 is about 120-fold lower.

As for `CC(C)SC1=C(N[C@@H](Cc2ccc(-n3c(-c4cccnc4)nc4cccnc43)cc2)C(=O)O)C2(CCCCC2)C1=O`, half-maximal inhibition in series [1] (IC50) was put at 2 nM.

`CNc1ccc(-c2nc3cccnc3n2-c2ccc(C[C@H](NC3=C(Br)C(=O)C34CCCCC4)C(=O)O)cc2)cn1` displayed an IC50 in series [1] of 9 nM.

`CC1(C)C(=O)C(Cl)=C1N[C@@H](Cc1ccc(-n2c(-c3cccnc3)nc3cccnc32)cc1)C(=O)O` registered an IC50 in series [1] of 19 nM. This IC50 is about 2.1-fold higher than that of the compound before.

Regarding `O=C(O)[C@H](Cc1ccc(-n2c(-c3ccc(Cl)nc3)nc3cccnc32)cc1)NC1=C(Br)C(=O)C12CCCCC2`, the half-maximal inhibitory concentration (IC50) in series [1] was determined as 3 nM.

In the case of `O=C(O)[C@H](Cc1ccc(-n2c(-c3cccnc3)nc3cccnc32)cc1)NC1=CC(=O)C12CCCCC2`, in series [1], the IC50 worked out at 24 nM.

`O=C(O)[C@H](Cc1ccc(-n2c(CC3CC3)nc3cccnc32)cc1)NC1=C(Br)C(=O)C12CCCCC2` came in with an IC50 in series [1] of 8 nM.

Take `CN(C)c1ccnc(-c2nc3cccnc3n2-c2ccc(C[C@H](NC3=C(Br)C(=O)C34CCCCC4)C(=O)O)cc2)c1`: the IC50 in series [1] came to 46 nM.

`O=C(O)[C@H](Cc1ccc(-n2c(C3CCCCN3)nc3cccnc32)cc1)NC1=C(Br)C(=O)C12CCCCC2` (stereo partly specified) came in with an IC50 in series [1] of 3 nM.

`CN(C)c1ccc(-c2nc3cccnc3n2-c2ccc(C[C@H](NC3=C(Br)C(=O)C34CCCCC4)C(=O)O)cc2)cn1` registered a 50% inhibitory concentration (IC50) in series [1] of 22 nM.

Regarding `O=C(O)[C@H](Cc1ccc(-n2c(C3CCCNC3)nc3cccnc32)cc1)NC1=C(Br)C(=O)C12CCCCC2` (stereo partly specified), inhibition in series [1] was half-maximal at 6 nM (IC50).

Consider `O=C(O)[C@H](Cc1ccc(-n2c(-c3cccnc3)nc3cnccc32)cc1)NC1=C(Br)C(=O)C12CCCCC2`, for which the IC50 in series [1] is 236 nM.

`N#CCc1nc2cccnc2n1-c1ccc(C[C@H](NC2=C(Br)C(=O)C23CCCCC3)C(=O)O)cc1` yielded an IC50 in series [1] of 10 nM.

In series [1], `CSCCc1nc2cccnc2n1-c1ccc(C[C@H](NC2=C(Br)C(=O)C23CCCCC3)C(=O)O)cc1` yielded an IC50 of 11 nM.

`CSC1=C(N[C@@H](Cc2ccc(-n3c(-c4cccnc4)nc4cccnc43)cc2)C(=O)O)C2(CCCCC2)C1=O` yielded a 50% inhibitory concentration (IC50) in series [1] of 2 nM.

On to `O=C(O)[C@H](Cc1ccc(-n2c(-c3cccnc3)nc3cccnc32)cc1)NC1=C(Br)C(=O)C12CCCCC2`, for which the IC50 in series [2] was 62000 nM; in series [3] it was 10000 nM; in series [6], more than 100000 nM; in series [7], more than 100000 nM; in series [1] it was 3 nM. Also, the figures for the intrinsic metabolic clearance (microsomal CLint) at 0.5 µM in series [4], in series [5] and in series [8] were 11 µL/min/mg, 48 µL/min/mg and less than 1 µL/min/mg, respectively.

`O=C(O)[C@H](Cc1ccc(-n2c(-c3cccnc3)nc3cc(F)ccc32)cc1)NC1=C(Br)C(=O)C12CCCCC2` registered a half-maximal inhibitory concentration (IC50) in series [1] of 2680 nM.

For `O=C(O)[C@H](Cc1ccc(-n2c(-c3ccccc3)nc3cccnc32)cc1)NC1=C(Br)C(=O)C12CCCCC2`, in series [1], the IC50 was determined as 71 nM. Against the preceding compound, the IC50 is about 38-fold lower.

`O=C(O)[C@H](Cc1ccc(-n2c(-c3cccnc3)nc3cccnc32)cc1)NC1=C(Cl)C(=O)C12CCCCC2` displayed an IC50 in series [1] of 7 nM.

In the case of `O=C(O)[C@H](Cc1ccc(-n2c(C3(C(F)(F)F)CC3)nc3cccnc32)cc1)NC1=C(Br)C(=O)C12CCCCC2`, the concentration for half-maximal inhibition (IC50) in series [2] was 10000 nM; in series [3], 8000 nM; in series [6], more than 100000 nM; in series [7], more than 100000 nM; in series [1] it was 2 nM. Besides, the figures for the microsomal CLint at 0.5 µM in series [4], in series [5] and in series [8] were 15 µL/min/mg, 52 µL/min/mg and 6 µL/min/mg, respectively.

In turn, `O=C(O)[C@H](Cc1ccc(-n2c(C3CCNCC3)nc3cccnc32)cc1)NC1=C(Br)C(=O)C12CCCCC2` gave an IC50 in series [1] of 13 nM.

In the case of `O=C(O)[C@H](Cc1ccc(-n2c(-c3cccnc3)nc3cnccc32)cc1)NC1=C(Cl)C(=O)C12CCCCC2`, inhibition in series [1] was half-maximal at 504 nM (IC50).

Regarding `CC(C)Cc1nc2cccnc2n1-c1ccc(C[C@H](NC2=C(Br)C(=O)C23CCCCC3)C(=O)O)cc1`, in series [1], the concentration for half-maximal inhibition (IC50) worked out at 11 nM.

Take `CC(C)c1nc2cccnc2n1-c1ccc(C[C@H](NC2=C(Br)C(=O)C23CCCCC3)C(=O)O)cc1`: the IC50 in series [2] is 79000 nM; in series [3], 18000 nM; in series [6], more than 100000 nM; in series [7], more than 100000 nM; in series [1], 9 nM. The microsomal CLint at 0.5 µM came out at 14 µL/min/mg in series [4], 38 µL/min/mg in series [5] and 4 µL/min/mg in series [8].

`CC1(C)C(=O)C(Br)=C1N[C@@H](Cc1ccc(-n2c(-c3cccnc3)nc3cccnc32)cc1)C(=O)O`: the IC50 in series [1] was 10 nM.

Values taken from ChEMBL document CHEMBL1157490, “Imidazopyridines as VLA-4 integrin antagonists” (Bioorg Med Chem Lett, 2008).
